Data: the EternaBench riboswitch data

System: MS2 coat protein
Experiment: apparent Kd, MS2 coat protein; higher = weaker binding; RNA-MaP array; tryptophan 2.4 mM where present
Method in brief: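 Green signal from SNAP-549-labelled MS2 coat protein was normalised to red-channel RNA signal and to the median Fmax of control clusters. The protein was titrated from 0.7 or 1.5 nM, doubling to 3 µM, without and then with constant ligand, over designs transcribed by stalled E. coli RNA polymerase on Illumina sequencing-chip clusters, in 100 mM Tris-HCl pH 7.5, 80 mM KCl, 4 mM MgCl2, BSA, DTT, yeast tRNA and Tween-20. The apparent Kd is the median of filtered per-cluster binding-curve fits.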

Sequence | apparent Kd (designed as: ON switch for tryptophan, no ligand) [nM] | apparent Kd (ligand present: tryptophan, designed as: ON switch for tryptophan) [nM] | apparent Kd (designed as: OFF switch for tryptophan, no ligand) [nM] | apparent Kd (ligand present: tryptophan, designed as: OFF switch for tryptophan) [nM]
AUCUUUGGCGAUCUGGGAAAACCAGAUCGACGAGGACCGGUACGGCCGCCACUCGUGUAUAAUAUACAUGAGGAUCACCCAUGUA | 47.5 | 30.5 |  | 
AAUGUAUGGCACAUGAGGAUCACCCAUGUGCGAGGACCGGUACGGCCGCCACUCGGUCGUGGGUUCUUAUUACUAUACAUUAAUG |  |  | 10.7 | 12.3
